Columns and labels:
Staphylococcus aureus = assay: Antibacterial activity against Staphylococcus aureus measured every 120 mins for 36 hrs by LB broth two-fold serial dilution method; assay type: functional
Summary of the method: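 Panel of 12 laboratory and clinical S. aureus strains with varied drug-susceptibility patterns. Compounds were two-fold serially diluted in LB broth from a maximum of 32 mg/L. Growth was followed by OD600 every 120 min for 36 h. Vancomycin was the positive control, and runs were in duplicate.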

HCC 2998 = assay: Anticancer activity against human HCC2998 cells assessed as cell growth inhibition measured after 48 hrs by SRB assay; assay type: functional; conditions: HCC 2998, 48 h
Summary of the method: (§1)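 NCI-60 five-dose screen at 100, 10, 1.0, 0.1 and 0.01 µM final. Cells in RPMI-1640 with 5% FBS and 2 mM glutamine were seeded 24 h ahead at 37°C, 5% CO2. Compound exposure was 48 h, followed by TCA fixation and SRB staining, read at 515 nm. GI50 is the concentration giving 50% lower net protein increase than control, using time-zero plates.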

SK-OV-3 = assay: Anticancer activity against human SKOV3 cells assessed as cell growth inhibition measured after 48 hrs by SRB assay; assay type: functional; conditions: SK-OV-3, 48 h
Summary of the method: (§2)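 NCI 60-cell screen, five-dose mode at 100, 10, 1.0, 0.1 and 0.01 µM. Cells grown in RPMI-1640 with 5% FBS and 2 mM L-glutamine, seeded and held 24 h at 37°C, 5% CO2, then exposed for 48 h. Fixed with cold TCA (10% final), stained with 0.4% SRB and read at 515 nm. Time-zero plates were used. GI50 is the concentration giving 50% lower net protein increase than control.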

CCRF-CEM = assay: Anticancer activity against human CCRF-CEM cells assessed as cell growth inhibition measured after 48 hrs by SRB assay; assay type: functional; summary of the method: as §1
HL-60 = assay: Anticancer activity against human HL60 cells assessed as cell growth inhibition measured after 48 hrs by SRB assay; assay type: functional; conditions: HL-60, 48 h; for CC50: read-out: LC50 (the source's name); summary of the method: as §1
MOLT-4 = assay: Anticancer activity against human MOLT4 cells assessed as cell growth inhibition measured after 48 hrs by SRB assay; assay type: functional; conditions: MOLT-4, 48 h; summary of the method: as §1
RPMI-8226 = assay: Anticancer activity against human RPMI8226 cells assessed as cell growth inhibition measured after 48 hrs by SRB assay; assay type: functional; conditions: RPMI-8226, 48 h; for CC50: read-out: LC50 (the source's name); summary of the method: as §1
SR = assay: Anticancer activity against human SR cells assessed as cell growth inhibition measured after 48 hrs by SRB assay; assay type: functional; summary of the method: as §2
EKVX = assay: Anticancer activity against human EKVX cells assessed as cell growth inhibition measured after 48 hrs by SRB assay; assay type: functional; summary of the method: as §1
HOP-62 = assay: Anticancer activity against human HOP62 cells assessed as cell growth inhibition measured after 48 hrs by SRB assay; assay type: functional; conditions: HOP-62, 48 h; summary of the method: as §1
HOP-92 = assay: Anticancer activity against human HOP92 cells assessed as cell growth inhibition measured after 48 hrs by SRB assay; assay type: functional; conditions: HOP-92, 48 h; summary of the method: as §1
NCI-H322M = assay: Anticancer activity against human NCI-H322M cells assessed as cell growth inhibition measured after 48 hrs by SRB assay; assay type: functional; summary of the method: as §1
NCI-H460 = assay: Anticancer activity against human NCI-H460 cells assessed as cell growth inhibition measured after 48 hrs by SRB assay; assay type: functional; conditions: NCI-H460, 48 h; summary of the method: as §1
SF-295 = assay: Anticancer activity against human SF295 cells assessed as cell growth inhibition measured after 48 hrs by SRB assay; assay type: functional; conditions: SF-295, 48 h; summary of the method: as §1
LOX IMVI = assay: Anticancer activity against human LOXIMVI cells assessed as cell growth inhibition measured after 48 hrs by SRB assay; assay type: functional; summary of the method: as §1
M14 = assay: Anticancer activity against human M14 cells assessed as cell growth inhibition measured after 48 hrs by SRB assay; assay type: functional; conditions: M14, 48 h; for CC50: read-out: LC50 (the source's name); summary of the method: as §1
MDA-MB-435 = assay: Anticancer activity against human MDA-MB-435 cells assessed as cell growth inhibition measured after 48 hrs by SRB assay; assay type: functional; conditions: MDA-MB-435, 48 h; summary of the method: as §1
SK-MEL-28 = assay: Anticancer activity against human SK-MEL-28 cells assessed as cell growth inhibition measured after 48 hrs by SRB assay; assay type: functional; conditions: SK-MEL-28, 48 h; for CC50: read-out: LC50 (the source's name); summary of the method: as §2
UACC-257 = assay: Anticancer activity against human UACC257 cells assessed as cell growth inhibition measured after 48 hrs by SRB assay; assay type: functional; conditions: UACC-257, 48 h; for CC50: read-out: LC50 (the source's name); summary of the method: as §2
UACC-62 = assay: Anticancer activity against human UACC62 cells assessed as cell growth inhibition measured after 48 hrs by SRB assay; assay type: functional; conditions: UACC-62, 48 h; for CC50: read-out: LC50 (the source's name); summary of the method: as §2
OVCAR-5 = assay: Anticancer activity against human OVCAR5 cells assessed as cell growth inhibition measured after 48 hrs by SRB assay; assay type: functional; conditions: OVCAR-5, 48 h; for CC50: read-out: LC50 (the source's name); summary of the method: as §1
OVCAR-8 = assay: Anticancer activity against human OVCAR8 cells assessed as cell growth inhibition measured after 48 hrs by SRB assay; assay type: functional; conditions: OVCAR-8, 48 h; summary of the method: as §1
A498 = assay: Anticancer activity against human A498 cells assessed as cell growth inhibition measured after 48 hrs by SRB assay; assay type: functional; conditions: A498, 48 h; for CC50: read-out: LC50 (the source's name); summary of the method: as §1
RXF 393 = assay: Anticancer activity against human RXF393 cells assessed as cell growth inhibition measured after 48 hrs by SRB assay; assay type: functional; conditions: RXF 393, 48 h; summary of the method: as §1
DU-145 = assay: Anticancer activity against human DU145 cells assessed as cell growth inhibition measured after 48 hrs by SRB assay; assay type: functional; conditions: DU-145, 48 h; summary of the method: as §1
MCF7 = assay: Anticancer activity against human MCF7 cells assessed as cell growth inhibition measured after 48 hrs by SRB assay; assay type: functional; conditions: MCF7, 48 h; summary of the method: as §1
MDA-MB-231 = assay: Anticancer activity against human MDA-MB-231 cells assessed as cell growth inhibition measured after 48 hrs by SRB assay; assay type: functional; conditions: MDA-MB-231, 48 h; summary of the method: as §1
BT-549 = assay: Anticancer activity against human BT549 cells assessed as cell growth inhibition measured after 48 hrs by SRB assay; assay type: functional; conditions: BT-549, 48 h; summary of the method: as §1
T47D = assay: Anticancer activity against human T47D cells assessed as cell growth inhibition measured after 48 hrs by SRB assay; assay type: functional; summary of the method: as §2
[1] = Selectivity index, ratio of LC50 for mouse 3T3 cells to MIC for Mycobacterium tuberculosis H37Rv ATCC27294; assay type: toxicity; conditions: read-out: Selectivity Index

COc1ccc(C(=O)/C=C/c2ccc(Cl)cc2)cc1S(N)(=O)=O
MIC (Staphylococcus aureus): > 57 µM | GI50 (HCC 2998): 1.78 µM | LC50 (HCC 2998): 7.48 µM | GI50 (SK-OV-3): 5.96 µM | LC50 (concentration killing 50% of cells relative to time zero) (SK-OV-3): 43.1 µM | GI50 (CCRF-CEM): 3.34 µM | LC50 (CCRF-CEM): > 100 µM | GI50 (HL-60): 3.08 µM | CC50 (HL-60): > 100 µM | GI50 (MOLT-4): 2.93 µM | LC50 (MOLT-4): > 100 µM | GI50 (RPMI-8226): 2.61 µM | CC50 (RPMI-8226): > 100 µM | GI50 (SR): 0.86 µM | LC50 (concentration giving 50% net cell kill) (SR): > 100 µM | GI50 (EKVX): 4.56 µM | LC50 (concentration killing 50% of cells) (EKVX): 50.5 µM | GI50 (HOP-62): 2.51 µM | LC50 (HOP-62): 31.2 µM | GI50 (HOP-92): 2.14 µM | LC50 (HOP-92): 21.4 µM | GI50 (NCI-H322M): 2.04 µM | LC50 (NCI-H322M): 28.8 µM | GI50 (NCI-H460): 2.58 µM | LC50 (concentration causing 50% net cell kill) (NCI-H460): 30 µM | GI50 (SF-295): 3.04 µM | LC50 (SF-295): 31.9 µM | GI50 (LOX IMVI): 1.28 µM | LC50 (concentration giving 50% net cell kill) (LOX IMVI): 5.47 µM | GI50 (M14): 2.13 µM | CC50 (M14): 21.2 µM | GI50 (MDA-MB-435): 4.34 µM | LC50 (concentration killing 50% of cells present at time zero) (MDA-MB-435): 41.6 µM | GI50 (SK-MEL-28): 3.24 µM | CC50 (SK-MEL-28): 37.2 µM | GI50 (UACC-257): 12.2 µM | CC50 (UACC-257): 50.8 µM | GI50 (UACC-62): 4.88 µM | CC50 (UACC-62): 44.8 µM | GI50 (OVCAR-5): 3.08 µM | CC50 (OVCAR-5): 44.9 µM | GI50 (OVCAR-8): 3.55 µM | LC50 (concentration giving 50% net cell kill) (OVCAR-8): 32.6 µM | GI50 (A498): 10.4 µM | CC50 (A498): 47.1 µM | GI50 (RXF 393): 1.98 µM | LC50 (concentration causing 50% net cell kill) (RXF 393): 7.96 µM | GI50 (DU-145): 3.42 µM | LC50 (DU-145): 36.3 µM | GI50 (MCF7): 1.3 µM | LC50 (MCF7): > 100 µM | GI50 (MDA-MB-231): 3.48 µM | LC50 (MDA-MB-231): 40.1 µM | GI50 (BT-549): 2.29 µM | LC50 (BT-549): 27.3 µM | GI50 (T47D): 3.2 µM | LC50 (T47D): 59 µM | selectivity ratio [1]: 0.29

COc1ccc(C(=O)/C=C/c2ccc(Cl)cc2)cc1S(=O)(=O)Nc1c(N)nc(SC)[nH]c1=O
MIC (Staphylococcus aureus): > 57 µM | GI50 (HCC 2998): 1.92 µM | LC50 (HCC 2998): 6.5 µM | GI50 (SK-OV-3): 3.65 µM | LC50 (concentration killing 50% of cells relative to time zero) (SK-OV-3): 36.6 µM | GI50 (CCRF-CEM): 2.66 µM | LC50 (CCRF-CEM): > 100 µM | GI50 (HL-60): 3.2 µM | CC50 (HL-60): > 100 µM | GI50 (MOLT-4): 3.71 µM | LC50 (MOLT-4): > 100 µM | GI50 (RPMI-8226): 2.17 µM | CC50 (RPMI-8226): > 100 µM | GI50 (SR): 3.57 µM | LC50 (concentration giving 50% net cell kill) (SR): > 100 µM | GI50 (EKVX): 3.94 µM | LC50 (concentration killing 50% of cells) (EKVX): 80.3 µM | GI50 (HOP-62): 1.81 µM | LC50 (HOP-62): 8.7 µM | GI50 (HOP-92): 2.59 µM | LC50 (HOP-92): 32.6 µM | GI50 (NCI-H322M): 2.38 µM | LC50 (NCI-H322M): 28 µM | GI50 (NCI-H460): 2.49 µM | LC50 (concentration causing 50% net cell kill) (NCI-H460): 29.1 µM | GI50 (SF-295): 2.72 µM | LC50 (SF-295): 34.7 µM | GI50 (LOX IMVI): 1.63 µM | LC50 (concentration giving 50% net cell kill) (LOX IMVI): 6.34 µM | GI50 (M14): 2 µM | CC50 (M14): 15.7 µM | GI50 (MDA-MB-435): 2.95 µM | LC50 (concentration killing 50% of cells present at time zero) (MDA-MB-435): 48 µM | GI50 (SK-MEL-28): 2.1 µM | CC50 (SK-MEL-28): 17 µM | GI50 (UACC-257): 8.27 µM | CC50 (UACC-257): 50.1 µM | GI50 (UACC-62): 2.33 µM | CC50 (UACC-62): 27.4 µM | GI50 (OVCAR-5): 2.83 µM | CC50 (OVCAR-5): 38.2 µM | GI50 (OVCAR-8): 3.07 µM | LC50 (concentration giving 50% net cell kill) (OVCAR-8): 37.1 µM | GI50 (A498): 10.6 µM | CC50 (A498): 47.6 µM | GI50 (RXF 393): 1.6 µM | LC50 (concentration causing 50% net cell kill) (RXF 393): 6.67 µM | GI50 (DU-145): 3.58 µM | LC50 (DU-145): 33.9 µM | GI50 (MCF7): 1.97 µM | LC50 (MCF7): > 100 µM | GI50 (MDA-MB-231): 3.42 µM | LC50 (MDA-MB-231): 40.3 µM | GI50 (BT-549): 1.63 µM | LC50 (BT-549): 6.17 µM | GI50 (T47D): 2.45 µM | LC50 (T47D): 38.8 µM | selectivity ratio [1]: 0.65
